# In ChEMBL document CHEMBL4396969, “Discovery of IACS-8803 and IACS-8779, potent agonists of stimulator of interferon genes (STING) with robust systemic antitumor efficacy” (Bioorg Med Chem Lett, 2019):
# Active and inactive are the calls of the source. The rule behind the calls is not given here.
# What was measured:
# [1] = biological target: T1, Stimulator of interferon genes protein (Mus musculus) (UniProt Q3TBT3); experiment: Agonist activity at STING in mouse J774 cells assessed as stimulation of IRF3 pathway measured after 20 hrs by luciferase reporter gene assay; format: cell-based
# T1 sequence (whole entry): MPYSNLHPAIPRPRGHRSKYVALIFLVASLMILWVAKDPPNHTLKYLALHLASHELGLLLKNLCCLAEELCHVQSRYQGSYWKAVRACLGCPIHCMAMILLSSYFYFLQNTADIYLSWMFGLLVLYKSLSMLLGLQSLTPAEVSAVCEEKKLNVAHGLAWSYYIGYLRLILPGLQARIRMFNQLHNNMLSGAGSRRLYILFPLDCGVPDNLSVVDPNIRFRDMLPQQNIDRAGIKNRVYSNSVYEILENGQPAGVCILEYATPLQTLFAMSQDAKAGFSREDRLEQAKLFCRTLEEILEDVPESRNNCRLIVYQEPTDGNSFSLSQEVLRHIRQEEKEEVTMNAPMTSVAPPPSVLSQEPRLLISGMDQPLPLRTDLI
# How it was run: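 J774-Dual reporter cells (stably carrying inducible NF-kB and IRF3 reporter constructs), 5×10^4 per well, given CDN at 1 µg/mL for 20 hours; IRF3 pathway activity read by luciferase assay.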
# Mus musculus [2] = experiment: Antitumor activity against mouse B16-OVA cells implanted in mouse assessed as tumour regression in contralateral flank at 10 ug administered intratumorally on day 6, 9 and 12 post implantation; format: functional, cell-based
# How it was run: (§1)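 Mice (n=5 per group) implanted bilaterally with 1×10^5 B16-Ova cells; 10 µg CDN injected intratumorally into one flank only on days 6, 9 and 12 post implantation. Tumor regression followed in injected and contralateral untreated flanks; cure of both tumors recorded.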
# Mus musculus [3] = experiment: Antitumor activity against mouse B16-OVA cells implanted in mouse assessed as tumour regression in injected flank at 10 ug administered intratumorally on day 6, 9 and 12 post implantation; format: functional, cell-based; how it was run: as §1
# Mus musculus [4] = experiment: Antitumor activity against mouse B16-OVA cells implanted in mouse assessed as higher number of mouse cured of tumors at 10 ug administered intratumorally on day 6, 9 and 12 post implantation; format: functional, cell-based; how it was run: as §1
Structure (SMILES),Activity [1],Activity (Mus musculus [2]),Activity (Mus musculus [3]),Activity (Mus musculus [4])
Nc1ncnc2c1ccn2[C@@H]1O[C@@H]2CO[P@@](=O)(S)O[C@H]3[C@@H](O)[C@H](n4cnc5c(N)ncnc54)O[C@@H]3CO[P@@](=O)(S)O[C@@H]1[C@@H]2O,Active,–,–,–
Nc1nc2c(ncn2[C@@H]2O[C@@H]3COP(=O)(O)O[C@H]4[C@@H](O)[C@H](n5cnc6c(N)ncnc65)O[C@@H]4COP(=O)(O)O[C@@H]2[C@@H]3O)c(=O)[nH]1,–,Active,Active,Active
Nc1ncnc2c1ccn2[C@@H]1O[C@@H]2CO[P@@](=O)(S)O[C@@H]3[C@H](O)[C@@H](CO[P@@](=O)(S)O[C@H]2[C@H]1O)O[C@H]3n1cnc2c(N)ncnc21,Active,Active,Active,Active
Nc1ncnc2c1ncn2[C@@H]1O[C@@H]2CO[P@@](=O)(S)O[C@@H]3[C@H](O)[C@@H](CO[P@@](=O)(S)O[C@H]2[C@H]1F)O[C@H]3n1cnc2c(N)ncnc21,Active,Active,Active,Active
Nc1ncnc2c1ccn2[C@@H]1O[C@@H]2CO[P@](=O)(S)O[C@@H]3[C@H](O)[C@@H](CO[P@@](=O)(S)O[C@H]2[C@H]1O)O[C@H]3n1cnc2c(N)ncnc21,Active,–,–,–
Nc1ncnc2c1ccn2[C@@H]1O[C@@H]2CO[P@@](=O)(S)O[C@H]3[C@@H](O)[C@H](n4cnc5c(N)ncnc54)O[C@@H]3CO[P@](=O)(S)O[C@@H]1[C@@H]2O,Active,–,–,–
Nc1ncnc2c1ncn2[C@@H]1O[C@@H]2CO[P@](=O)(S)O[C@@H]3[C@H](O)[C@@H](CO[P@@](=O)(S)O[C@H]2[C@H]1F)O[C@H]3n1cnc2c(N)ncnc21,Active,–,–,–
